# The list is not random: actives were taken first. Their share in the collection is about 3.7%.
# KCNQ1 pot: human KCNQ1 channel potentiation or activation; P51787; CHO-K1 KCNQ1, thallium flux FluxOR fluorescence; active compounds read high; B-score at 10 µM; 0.35% of 310,000 active;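 active = fluorescence ratio B-score, a plate-corrected score, at least three library SD, with initial intensity B-score within 5 SD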
#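 System: CHO-K1 cells stably expressing KCNQ1 / Medium: assay buffer for compound exposure, DMSO matched across wells / Reagent: thallium- and potassium-containing depolarizing buffer / Compound: one concentration, matched DMSO / Incubation: 20 min compound pretreatment at room temperature / Measured by: kinetic FluxOR fluorescence, 10 s baseline plus 110 s post-stimulus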
# Kir21 inh: inhibitors of mouse Kir2.1 inward-rectifier potassium channel; 0.85% of 310,000 active; B-score at 10 µM; HEK293-Kir2.1, FluxOR thallium flux fluorescence; active compounds read low; AID 1672;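 active = fluorescence ratio B-score at or below minus 3 SD of library scores, with starting-brightness B-score within 2 SD, cut at about -4.2 in these data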;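 also: channel flux triggered by added potassium and thallium sulfate stimulus; B-score of peak minus minimum fluorescence over baseline after thallium stimulus; more negative B-score means stronger Kir2.1 block with less thallium influx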
# KCNK9 block: blocks the human KCNK9 two-pore domain potassium channel. HEK293 KCNK9, FluxOR thallium flux fluorescence; active compounds read low. Q9NPC2. B-score at 10 µM. 1.2% of 310,000 active;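 active = ratio B-score over 3 SD below the library mean, with starting fluorescence within 5 SD of its mean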;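 also: negative B-score means less thallium flux so channel inhibition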
# hERG protect: hERG (human) protection from proarrhythmic block; AID 1511; Q12809; CHO-hERG, FluxOR thallium flux, dofetilide IC70 present; activation (rescue from dofetilide block), less the hit threshold, % at 10 µM; 0.51% of 310,000 active;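 active = activation above the mean of controls blocked by dofetilide plus 5 SD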;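 also: thallium influx through hERG after potassium depolarization seen as dye fluorescence rise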
# KCNQ1 block: inhibitors of human KCNQ1 potassium channel. P51787. CHO-K1 KCNQ1, FluxOR thallium flux fluorescence; active compounds read high. B-score at 10 µM. 1.3% of 310,000 active;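 active = compounds whose thallium flux B-score, printed positive for inhibition, exceeds three library SD while starting fluorescence stays within three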;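 also: channel opened by potassium depolarization with thallium stimulus after 20 min compound exposure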
# KCNK3 inh: human KCNK3 channel inhibition, primary screen. CHO-KCNK3 thallium flux, FluxOR fluorescence; active compounds read low. B-score at 10 µM. 0.84% of 340,000 active;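 active = B-score under library mean minus 4 SD, starting fluorescence ratio at most library mean plus 5 SD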;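 also: more negative B-score means stronger inhibition of thallium flux through KCNK3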
# KCNK9 inh conf: human KCNK9 inhibitor confirmation | shares compounds with KCNK9 block | HEK293 KCNK9 cells, FluxOR thallium flux fluorescence | inhibition, % at 10 µM | 43% of 4,900 active | AID 492992;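 active = thallium signal inhibited by more than 5 SD of the compound-free buffer control wells, on both duplicate plates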;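 also: 0% = assay buffer control wells without compound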
# Kir2-1 spec: selectivity of KCNK9 modulators against mouse Kir2.1. Kir2.1 cells, FluxOR thallium flux fluorescence. 4% of 4,900 active. inhibition, % at 10 µM. AID 492993. shares compounds with KCNK9 block;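 active = thallium signal drop more than 5 SD beyond the mean of the no-compound control wells, seen in both duplicate plates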;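 also: signal is fluorescence rise after thallium addition divided by baseline fluorescence; plate controls were assay buffer only for no effect and full block by chlorpromazine control for full effect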
# KCNK9 uninduced: non-induced cell nonspecific activity of KCNK9 modulators | shares compounds with KCNK9 block | non-induced KCNK9-HEK293, FluxOR thallium flux | inhibition, % at 10 µM | 40% of 4,900 active | AID 492997;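 active = thallium signal drop beyond 5 SD of the untreated control mean, on both duplicate plates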;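 also: plate controls were buffer only IC0 wells for no effect and SID17386958 at its maximal inhibitory level for full effect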
# * hit, by the source's call; i = inactive; x = not tested or not shown.
SMILES,KCNQ1 pot,Kir21 inh,KCNK9 block,hERG protect,KCNQ1 block,KCNK3 inh,KCNK9 inh conf,Kir2-1 spec,KCNK9 uninduced
O=C(Nc1cccc(S(=O)(=O)NC2=NCCC2)c1)c1ccc(=O)[nH]c1,x,x,x,x,x,i,x,x,x
CCOC(=O)c1c(-c2cccs2)csc1NC(=O)COC(=O)c1c(C)noc1C,i,0.24,i,-17.0,i,-8.9*,i,i,i
CC(=O)c1ccc2c(c1)N(CCCN(C)C)c1ccccc1S2,x,x,x,x,x,i,x,x,x
COc1ccc(S(=O)(=O)N2CCCCCC2)cc1C(=O)N1CCN(c2ccccc2O)CC1,i,-0.54,i,-10.6,i,i,x,x,x
Cc1ccc(CS(=O)Cc2ccc(C(=O)N3CCN(c4ccccn4)CC3)o2)cc1 (stereo not drawn),i,-1.69,i,-22.4,i,i,x,x,x
CC1(C)C2CC=C(/C=N/NC(=S)NCCc3ccccc3)C1C2 (stereo not drawn),i,2.32,i,-17.7,i,i,i,i,i
Cc1ccc(OCCCCN(C)Cc2ccccc2)c(Br)c1,i,-12.5*,i,-13.9,i,i,i,79.5%*,i
Cc1ccccc1/C=C/c1nc2ccccc2c(=O)n1CCc1ccccc1,i,-0.01,-11*,-6.9,i,i,24.5%*,i,33.0%*
CCC(OCC(O)CN1CCN(CCN2C(=O)c3cccc4cccc(c34)C2=O)CC1)c1ccccc1 (stereo not drawn),i,-0.91,i,-18.1,i,i,i,i,i
COc1ccc(OC)c(NC(=O)CSc2sc3c(O)cc(=O)[nH]c3c2C#N)c1,i,-0.46,i,-6.3,i,i,x,x,x
C=CCC1(CC=C)CCCN1C(=O)c1cc(COc2cccc(OC)c2)on1,i,-0.57,i,-5.1,i,i,i,i,i
ClCC(CNCc1ccccc1)c1ccccc1 (stereo not drawn),x,x,x,x,x,i,x,x,x
COc1ccc(NC(=O)CN(C)C(=O)c2ccc(S(=O)(=O)Nc3ccccc3C)cc2)cc1,x,x,x,x,x,i,x,x,x
CN(c1ccc(C(=O)NCCSCc2ccccc2)cc1)S(=O)(=O)c1ccccc1,i,0.21,i,-5.2,i,i,i,i,i
Nc1[nH]n2c(=O)c3c(nc2c1N=Nc1ccccc1)CCCC3,i,0.06,i,-7.2,i,i,x,x,x
Cc1cccc(/C=C2/C(=O)/C(=C/c3ccccc3C)C3CCC2N3C)c1 (stereo not drawn),i,-0.84,i,-7.8,i,i,i,i,i
COc1cccc(-c2nc(CS(=O)(=O)CC(=O)NC3CCCC3)c(C)o2)c1,i,0.35,i,-8.3,i,i,x,x,x
Cc1ccccc1CC1(CO)CCCN(C(=O)c2cccc(Cl)c2)C1 (stereo not drawn),i,-0.92,i,-18.7,i,i,i,i,23.5%*
COc1cc(O)c(CC=C(C)C)c(O)c1C(=O)CCc1ccc(O)cc1,i,1.58,-14.1*,-15.3,i,i,32.0%*,i,33.5%*
CCc1nnc(NC(=O)CCC2CCCCC2)s1,i,1.44,i,-3.1,i,i,x,x,x
CCC(=O)c1ccc(OCC(=O)OCC(=O)Nc2cccc(S(=O)(=O)N3CCOCC3)c2)cc1,x,x,x,x,x,i,x,x,x
CN(C)CCn1c(=O)n(-c2cccc(Cl)c2)c(=O)c2c3c(sc21)CCCCC3,i,-1.52,i,-12.5,i,i,i,i,i
COc1cccc(/C=N/NC(=O)c2csc(-n3nc(C)cc3C(F)(F)F)n2)c1,i,0.03,-14.8*,-3.1,i,i,i,i,i
CCn1c(=O)c(C(=O)NCCc2ccc(Cl)cc2)c(O)c2ccccc21,i,0.26,i,-5.7,i,i,x,x,x
Fc1ccc(Cn2nnnc2C(c2ccc(Cl)cc2)N2CCSCC2)cc1 (stereo not drawn),i,-1.67,-9.37*,-7.7,i,i,40.0%*,i,44.0%*
SMILES,KCNQ1 pot,Kir21 inh,KCNK9 block,hERG protect,KCNQ1 block,KCNK3 inh,KCNK9 inh conf,Kir2-1 spec,KCNK9 uninduced
C=CCc1ccccc1OCC(O)CN1CCN(CCN2C(=O)c3cccc4cccc(c34)C2=O)CC1 (stereo not drawn),i,-2.17,i,-31.4,i,i,i,i,i
CC(NC(=O)CCCCCN1C(=O)c2ccccc2C1=O)c1ccc2c(c1)CCCC2 (stereo not drawn),i,-0.88,i,-3.5,i,i,i,i,i
CCOC(=O)c1sc(-c2ccc(F)cc2)cc1NC(=O)Nc1ccccc1OC,i,-0.67,i,-9.3,i,i,x,x,x
O=C(N/N=C/c1cn(-c2ccccc2)nc1-c1cccs1)c1ccccc1F,i,0.77,-12.8*,-17.6,6*,-9.05*,56.5%*,i,29.5%*
O=C(c1ccco1)N1CCCC(N2CCN(c3cccc(C(F)(F)F)c3)CC2)C1 (stereo not drawn),i,0.66,i,-17.7,i,i,i,i,i
O=C(Nc1ccc(C(F)(F)F)cc1)c1ccccc1,x,x,x,x,x,i,x,x,x
O=C(CN1CCN(S(=O)(=O)c2ccccc2)CC1)N1CCCCC1,x,x,x,x,x,i,x,x,x
N#Cc1nc(Cc2cccc3ccccc23)oc1NCc1ccco1,i,-2.99,-10.5*,-10.7,i,i,39.5%*,i,38.0%*
COc1ccc(CN(C(=O)CSc2nnc(-c3ccc(F)cc3)o2)c2ccc(F)cc2)cc1,i,-0.04,i,-11.6,i,i,x,x,x
COc1cc(CC(=O)OCC(=O)Nc2cc([N+](=O)[O-])ccc2Cl)cc(OC)c1OC,i,0.03,i,-9.5,i,i,x,x,x
O=C(CN(CC1CCCO1)C(=O)CNS(=O)(=O)c1ccc(Cl)cc1)NC1CCCC1 (stereo not drawn),i,-0.66,i,-5.1,i,i,x,x,x
CCOC(=O)c1ccc(S(=O)(=O)N2CCN(CC(O)COc3cccc(C(C)=O)c3)CC2)cc1 (stereo not drawn),i,0.43,i,-7.5,i,i,x,x,x
CCOC(=O)C1CCCN(C(=O)c2ccc(Cl)c(S(=O)(=O)N3CCCCCC3)c2)C1 (stereo not drawn),i,-1.17,i,-12.1,i,i,i,i,i

# Bioassay records as filed in PubChem BioAssay.
